Test results published in the RNAGym collection of RNA variant scans (doi:10.1038/s41586-018-0170-7).

B1: tRNA (parent)
chain: GUUCCGUUGGCGUAAUGGUAACGCGUCUCCCUCCUAAGGAGAAGACUGCGGGUUCGAGUCCCGUACGGAACG

Variants of: B1
Experiment: yeast fitness, log relative to wild type (ln ratio); higher = fitter; tRNA-Arg(CCU), competitive growth, 37 C, 1 M NaCl
Outline: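 Fitness is the natural log of a genotype's generation count divided by that of the wild type. A combinatorial library of tRNA-Arg(CCU) variants sat on a HIS3 centromeric plasmid in BY4742 lacking the chromosomal gene, from two independent transformations. Pools grew 4 generations in SC-HIS at 30 °C, then ~6.5 generations (~26.5 h) in SC-HIS 1M NaCl at 37 °C, with three outputs per input. Generations came from OD-scaled log2 output/input frequency, inverse-variance weighted across replicates, with variants counted by 125 bp paired-end Illumina sequencing.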

Variant | yeast fitness (ln)
AUUCCGUUGGCGUAAUGGUAACGCGUUUCCCUCCUAAGGAGAAGACUGCGGGUUCGAGUCCCGUAUGGAGUG | -0.225
GUUCCGUUGGCGUAAUGGUAACGCGUCUCCCUCCUAAGGAGACGACUGCGGGUUCGAGUCCCGUAAGGGUUG | -0.398
ACUCCUUUGGCGUAAUGGUAACGCGUCUCCCUCCUAAGGAGAAGAUUGCGGGUUCGAGUCCCGUACGGGUCG | -0.0237
AUUCCGUUGGCGUAAUGGUAACGCGUUUCCCUCCUAAGGAGAAGAUUGCGGGUUCGAGUCCCGUAAGGAGUG | -0.187
GUUCCUUUGGCGUAAUGGUAACGCGUCUCCCUCCUAAGGAGACGACUGCGGGUUCGAGUCCCGUAUGGAUUG | -0.481
GCUCCUUUGGCGUAAUGGUAACGCGUCUCCCUCCUAAGGAGAAGAUUGCGGGUUCGAGUCCCGUACGGGUCG | -0.086
AUUCCGUUGGCGUAAUGGUAACGCGUUUCCCUCCUAAGGAGAAGAUUGCGGGUUCGAGUCCCGUAUGGAGCG | -0.157
AUUCCAUUGGCGUAAUGGUAACGCGUCUCCCUCCUAAGGAGACGAUUGCGGGUUCGAGUCCCGUAUGGAACG | -0.295
AGUCCGUUGGCGUAAUGGUAACGCGUCUCCCUCCUAAGGAGACGACUGCGGGUUCGAGUCCCGUAUGGGAUG | -0.497
AUUCCGUUGGCGUAAUGGUAACGCGUCUCCCUCCUAAGGAGACGAUUGCGGGUUCGAGUCCCGUAAGGAUCG | -0.082
GGUCCUUUGGCGUAAUGGUAACGCGUUUCCCUCCUAAGGAGACGAUUGCGGGUUCGAGUCCCGUAAGGGGCG | -0.187
AUUCCUUUGGCGUAAUGGUAACGCGUCUCCCUCCUAAGGAGACGACUGCGGGUUCGAGUCCCGUAAGGAACG | -0.19
AUUCCGUUGGCGUAAUGGUAACGCGUCUCCCUCCUAAGGAGACGACUGCGGGUUCGAGUCCCGUACGGAGUG | -0.095
GGUCCGUUGGCGUAAUGGUAACGCGUCUCCCUCCUAAGGAGAAGACUGCGGGUUCGAGUCCCGUAAGGAUUG | -0.0556
GUUCCGUUGGCGUAAUGGUAACGCGUUUCCCUCCUAAGGAGACGACUGCGGGUUCGAGUCCCGUACGGAUCG | -0.185
GGUCCGUUGGCGUAAUGGUAACGCGUUUCCCUCCUAAGGAGAAGACUGCGGGUUCGAGUCCCGUAUGGGACG | -0.231
AUUCCAUUGGCGUAAUGGUAACGCGUUUCCCUCCUAAGGAGAAGAUUGCGGGUUCGAGUCCCGUAUGGAGUG | -0.21
AGUCCUUUGGCGUAAUGGUAACGCGUUUCCCUCCUAAGGAGACGAUUGCGGGUUCGAGUCCCGUAAGGAACG | -0.25
GCUCCAUUGGCGUAAUGGUAACGCGUCUCCCUCCUAAGGAGAAGAUUGCGGGUUCGAGUCCCGUAUGGGACG | -0.293

Variant | yeast fitness (ln)
ACUCCUUUGGCGUAAUGGUAACGCGUUUCCCUCCUAAGGAGACGACUGCGGGUUCGAGUCCCGUACGGAAUG | -0.263
ACUCCGUUGGCGUAAUGGUAACGCGUUUCCCUCCUAAGGAGACGACUGCGGGUUCGAGUCCCGUAUGGGUUG | -0.397
GUUCCAUUGGCGUAAUGGUAACGCGUCUCCCUCCUAAGGAGAAGACUGCGGGUUCGAGUCCCGUACGGAUUG | -0.14
GCUCCAUUGGCGUAAUGGUAACGCGUCUCCCUCCUAAGGAGAAGACUGCGGGUUCGAGUCCCGUAAGGAGUG | -0.286
GUUCCUUUGGCGUAAUGGUAACGCGUCUCCCUCCUAAGGAGACGACUGCGGGUUCGAGUCCCGUAUGGGGCG | -0.333
GCUCCGUUGGCGUAAUGGUAACGCGUCUCCCUCCUAAGGAGACGACUGCGGGUUCGAGUCCCGUAAGGAACG | -0.0546
GUUCCUUUGGCGUAAUGGUAACGCGUCUCCCUCCUAAGGAGAAGAUUGCGGGUUCGAGUCCCGUAAGGAGUG | -0.15
GGUCCGUUGGCGUAAUGGUAACGCGUCUCCCUCCUAAGGAGAAGACUGCGGGUUCGAGUCCCGUACGGGACG | -0.112
GGUCCUUUGGCGUAAUGGUAACGCGUCUCCCUCCUAAGGAGAAGAUUGCGGGUUCGAGUCCCGUAAGGGGUG | -0.164
ACUCCAUUGGCGUAAUGGUAACGCGUUUCCCUCCUAAGGAGAAGAUUGCGGGUUCGAGUCCCGUACGGAUUG | -0.0799
AUUCCUUUGGCGUAAUGGUAACGCGUUUCCCUCCUAAGGAGACGAUUGCGGGUUCGAGUCCCGUACGGAUUG | -0.318
GCUCCUUUGGCGUAAUGGUAACGCGUUUCCCUCCUAAGGAGACGACUGCGGGUUCGAGUCCCGUAAGGAGUG | -0.0868
AUUCCAUUGGCGUAAUGGUAACGCGUCUCCCUCCUAAGGAGAAGACUGCGGGUUCGAGUCCCGUACGGGAUG | -0.146
GGUCCGUUGGCGUAAUGGUAACGCGUCUCCCUCCUAAGGAGACGACUGCGGGUUCGAGUCCCGUAAGGGUUG | -0.28
GGUCCAUUGGCGUAAUGGUAACGCGUUUCCCUCCUAAGGAGAAGAUUGCGGGUUCGAGUCCCGUAAGGGAUG | -0.325
GGUCCUUUGGCGUAAUGGUAACGCGUCUCCCUCCUAAGGAGAAGAUUGCGGGUUCGAGUCCCGUACGGAAUG | -0.134
GUUCCAUUGGCGUAAUGGUAACGCGUCUCCCUCCUAAGGAGAAGACUGCGGGUUCGAGUCCCGUACGGAACG | -0.0301
AGUCCGUUGGCGUAAUGGUAACGCGUCUCCCUCCUAAGGAGAAGAUUGCGGGUUCGAGUCCCGUAUGGGGCG | -0.172
AGUCCUUUGGCGUAAUGGUAACGCGUUUCCCUCCUAAGGAGAAGAUUGCGGGUUCGAGUCCCGUAUGGGUCG | -0.339
